We go through five compounds from ChEMBL document CHEMBL1147977, “UDP acting at P2Y6 receptors is a mediator of microglial phagocytosis” (2007).

Molecules are shown by their SMILES. The source made the active and inactive calls. The rule behind the calls is not given here.

Assay [1] concerns Neuron. Description: Induction of neuronal loss in Wistar rat neurons at 10 mg/kg, ip after 2-3 days. Set-up: dose 10 mg/kg. Format: functional, organism-based.
Assay [2] relates to Hippocampus. Description: Induction of neuronal loss in Wistar rat hippocampal CA1 region assessed as increase in number of microglia by immunohistochemical analysis. The assay is classed as functional, tissue-based. Summed up:
(§1)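 Rats given 10 mg kg⁻¹ i.p.; 72 h later hippocampal sections double-stained with anti-NeuN (neurons) and anti-Iba1 (microglia) to assess CA1 and CA3 neuronal loss and microglial number.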

Assay [3] relates to Microglia. The assay is described as follows: Increase in phagocytosis in Wistar rat microglia assessed as uptake of microspheres by FACS. The assay is classed as functional, cell-based. Summed up:
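Cultured primary rat microglia incubated 20 min with fluorescent latex beads plus agonist (5–1,000 μM); bead uptake quantified by flow cytometry; three experiments.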

Assay [4] relates to Rattus norvegicus. Description: Increase in P2Y6 receptor protein expression in Wistar rat brain at 10 mg/kg, ip after 72 hrs by Western blotting. Format: functional, organism-based. Set-up: dose 10 mg/kg. Summed up:
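Rats given 10 mg kg⁻¹ i.p. (saline-injected controls); brains removed 72 h later and hippocampal P2Y₆ receptor protein quantified by western blot; 8 control and 7 treated experiments.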

The subject of assay [5] is Hippocampus. The assay is described as follows: Reversal of drug-induced phagocytosis in Wistar rat hippocampal CA3 region assessed as increase in number of microglia at 10 mg/kg, ip in presence of MRS2578. Set-up: dose 10 mg/kg. Format: functional, organism-based. The method, boiled down: (§2)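 Rats given 10 mg kg⁻¹ i.p.; fluorescent microspheres injected into hippocampal CA3, antagonist injected into CA3 (antisense/mismatch oligonucleotide into third ventricle); microspheres taken up or attached by anti-Iba1-stained microglia counted by confocal microscopy; ANOVA with Scheffe test.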

For assay [6], the system named is Neuron. The assay is described as follows: Increase in UTP level in Wistar rat hippocampal neuron at 100 uM after 1 hr by HPLC in presence of ARL67156.
Assay [7] relates to Neuron. Description: Increase in P2Y6 receptor protein expression in Wistar rat neurons. The assay is classed as functional, cell-based. The method, boiled down:
(§3)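 Rats given 10 mg kg⁻¹ i.p.; brain sections immunostained for P2Y₆ receptor and co-stained for microglia (OX42), astrocytes (GFAP) or neurons (NeuN) to assess colocalization.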

Assay [8] has as its system Neuron. Description: Increase in UTP level in Wistar rat hippocampal neuron at 10 mg/kg, ip by microdialysis. The following applies: Hippocampus, TDE = time-dependent effect. The assay is classed as functional, organism-based. Set-up: dose 10 mg/kg.
Assay [9] concerns Hippocampus. The assay is described as follows: Upregulation of P2Y6 receptor mRNA signals in Wistar rat hippocampal CA3 region assessed as increase in number of microglia by in situ hybridization after 3 days. Format: functional, tissue-based. Summed up:
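Rats given 10 mg kg⁻¹ i.p.; 3 days later hippocampal sections probed by in situ hybridization with P2Y₆ antisense RNA probe, then stained with anti-Iba1 to identify microglia bearing receptor mRNA in CA3.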

The subject of assay [10] is Hippocampus. The assay is described as follows: Induction of neuronal loss in Wistar rat hippocampal CA3 region assessed as increase in number of microglia by immunohistochemical analysis. The assay is classed as functional, tissue-based. The method, boiled down:
as §1

In assay [11] the test system is Astrocyte. The assay is described as follows: Increase in P2Y6 receptor protein expression in Wistar rat astrocytes. The assay is classed as functional, cell-based. Summed up: as §3
For assay [12], the system named is Microglia. The assay is described as follows: Increase in P2Y6 receptor protein expression in Wistar rat microglia. The assay is classed as functional, cell-based. The method, boiled down: as §3
Assay [13] has as its system Hippocampus. Description: Induction of phagocytosis in Wistar rat hippocampal CA3 region assessed as increase in number of microglia at 10 mg/kg, ip. Set-up: dose 10 mg/kg. The assay is classed as functional, organism-based. Summed up:
as §2

For assay [14], the system named is Microglia. Description: Reversal of increase drug-induced phagocytosis in Wistar rat microglia assessed as uptake of microspheres by FACS in presence of MRS2578. Format: functional, cell-based. Summed up: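 Microglia incubated 20 min with supernatant from hippocampal neurons treated ±100 μM kainate for 1 h, with or without 1 μM antagonist; fluorescent latex bead uptake measured by flow cytometry; at least four independent experiments.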

Assay [15] is described as follows: Induction of phagocytosis in Wistar rat microglia assessed as uptake of microspheres at 100 uM after 20 mins by FACS. Format: functional. The method, boiled down: (§4)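 Rat primary cultured microglia incubated with agonist for 20 min, with UDP tested at 5–1,000 μM, in the presence of fluorescent latex microspheres. Bead uptake is quantified by FACS, and results are expressed relative to uptake with 100 μM UDP alone. Values are means ± s.e.m. of about three or four experiments.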

In assay [16] the target is P2Y purinoceptor 6 (Rattus norvegicus) (UniProt Q63371). Description: Effect on P2Y6 receptor-mediated cell motility in Wistar rat microglia assessed as formation of lamellipodia-like membrane ruffles at 10 uM after 5 mins. Summed up: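 Cultured primary rat microglia stimulated 5 min with agonist, then fixed, permeabilized and phalloidin-stained; lamellipodia-like membrane ruffles scored by microscopy.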
Sequence of P2Y purinoceptor 6 (Rattus norvegicus) (Q63371 whole entry): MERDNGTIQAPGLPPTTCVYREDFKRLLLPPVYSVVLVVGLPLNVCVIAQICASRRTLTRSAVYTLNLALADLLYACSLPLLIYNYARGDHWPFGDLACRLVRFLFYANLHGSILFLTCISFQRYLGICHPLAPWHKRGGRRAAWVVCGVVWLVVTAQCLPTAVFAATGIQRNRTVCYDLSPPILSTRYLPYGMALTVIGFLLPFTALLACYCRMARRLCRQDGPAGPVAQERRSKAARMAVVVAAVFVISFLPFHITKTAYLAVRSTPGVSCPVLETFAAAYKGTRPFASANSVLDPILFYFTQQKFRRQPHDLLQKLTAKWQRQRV

For assay [17] the target is unchanged. The assay is described as follows: Effect on P2Y6 receptor-mediated cell motility in Wistar rat microglia at 100 uM by chemotaxis assay. The method, boiled down: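 Chemotaxis of cultured primary rat microglia toward agonist (100 μM) assessed in a Dunn chemotaxis chamber.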
Assay [18] has the same target. The assay is described as follows: Activity at P2Y6 receptor in Wistar rat microglia assessed as inhibition of intracellular calcium concentration at 100 uM after 600 secs by ratiometric fura-2 fluorescence method in presence of thapsigargin. Format: functional, cell-based. Summed up:
(§5)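 Cultured rat primary microglia. Intracellular Ca2+ measured as the change in the 340/380 nm Fura-2 fluorescence ratio after stimulation with 100 μM UDP, alone or with inhibitors. The maximal UDP-alone response is the control, and responses are expressed as percent of control. Values are means ± s.e.m. of 24–36 cells from at least three independent experiments.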

Assay [19] shares this target. The assay is described as follows: Activity at P2Y6 receptor in Wistar rat microglia assessed as inhibition of intracellular calcium concentration at 100 uM by ratiometric fura-2 fluorescence method in presence of reactive blue 2. The assay is classed as functional, cell-based. The method, boiled down: as §5
Assay [20] relates to Microglia. The assay is described as follows: Reversal of drug-induced phagocytosis in Wistar rat microglia at 100 uM in presence of U73122. Format: functional, cell-based. Summed up: (§6)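 Rat primary cultured microglia stimulated with 100 μM UDP, with or without reactive blue 2 (30–100 μM), suramin (300 μM), MRS2578 (0.01–3 μM), thapsigargin (1 μM), staurosporine (5 μM) or U73122 (10 μM). Uptake of fluorescent latex microspheres during the 20-min incubation is quantified by FACS. Values are means ± s.e.m.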

The target in assay [21] is P2Y purinoceptor 6 (Rattus norvegicus) (UniProt Q63371). The assay is described as follows: Activity at P2Y6 receptor in Wistar rat microglia assessed as inhibition of intracellular calcium concentration at 100 uM after 300 secs by ratiometric fura-2 fluorescence method in presence of U73122. The assay is classed as functional, cell-based. Summed up:
as §5

The target is the same in assay [22]. The assay is described as follows: Activity at P2Y6 receptor in Wistar rat microglia assessed as inhibition of intracellular calcium concentration at 100 uM in presence of suramin by ratiometric fura-2 fluorescence method. Format: functional, cell-based. The method, boiled down:
as §5

Assay [23] has as its system Microglia. Description: Reversal of drug-induced of phagocytosis in Wistar rat microglia at 100 uM in presence of suramin. The assay is classed as functional. Summed up: as §6
In assay [24] the test system is Microglia. The assay is described as follows: Reversal of drug-induced of phagocytosis in Wistar rat microglia at 100 uM in presence of reactive blue 2. Format: functional. Summed up:
as §6

The target of assay [25] is P2Y purinoceptor 6 (Rattus norvegicus) (UniProt Q63371). The assay is described as follows: Activity at P2Y6 receptor in Wistar rat microglia assessed as inhibition of intracellular calcium concentration at 100 uM after 600 secs by ratiometric fura-2 fluorescence method in presence of xestospongin C. The assay is classed as functional, cell-based. The method, boiled down: as §5

For assay [26] the target is unchanged. Description: Activity at P2Y6 receptor in Wistar rat microglia assessed as inhibition of intracellular calcium concentration at 100 uM by ratiometric fura-2 fluorescence method in presence of MRS2578. The assay is classed as functional, cell-based. The method, boiled down: as §5
Assay [27] deals with Microglia. Description: Effect on formation of F-actin aggregation in Wistar rat microglia at 100 uM after 5 mins. Format: functional, cell-based. The method, boiled down: (§7)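 Rat primary cultured microglia stimulated for 5 min with 100 μM UDP or 10 μM ATP, then fixed, permeabilized and stained with phalloidin. Membrane ruffles and other actin structures are assessed by microscopy.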

For assay [28], the target named is P2Y purinoceptor 6 (Rattus norvegicus) (UniProt Q63371). Description: Agonist activity at P2Y6 receptor in Wistar rat microglia assessed as increase in intracellular calcium concentration by ratiometric fura-2 fluorescence method. The assay is classed as functional, cell-based. Summed up:
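Rat primary cultured microglia loaded with Fura-2. The rise in [Ca2+]i is read as the change in the 340/380 nm fluorescence ratio. UDP is applied over a concentration range, and the fraction of responding cells is also scored.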

For assay [29], the system named is Microglia. The assay is described as follows: Reversal of drug-induced phagocytosis in Wistar rat microglia at 100 uM in presence of MRS2578. The assay is classed as functional. The method, boiled down: as §6
Assay [30] deals with Microglia. Description: Effect on formation of phagosome-like vacuoles in Wistar rat microglia at 100 uM after 5 mins. The assay is classed as functional, cell-based. The method, boiled down:
as §7

Assay [31] concerns Microglia. Description: Reversal of drug-induced phagocytosis in Wistar rat microglia at 100 uM in presence of thapsigargin. The assay is classed as functional, cell-based. Summed up:
as §6

The test system of assay [32] is Microglia. The assay is described as follows: Induction of phagocytosis in Wistar rat microglia assessed as uptake of microspheres after 20 mins by FACS. Format: functional, cell-based. The method, boiled down:
as §4

The test system of assay [33] is Microglia. The assay is described as follows: Effect on formation of filopodia-like protrusions in Wistar rat microglia at 100 uM after 5 mins. Format: functional, cell-based. Summed up:
as §7

Assay [34] deals with Microglia. The assay is described as follows: Reversal of drug-induced phagocytosis in Wistar rat microglia at 100 uM in presence of staurosporine. Format: functional, cell-based. The method, boiled down:
as §6

In assay [35] the test system is Microglia. The assay is described as follows: Effect on formation of phagocytotic cup in Wistar rat microglia at 100 uM after 5 mins. Format: functional, cell-based. The method, boiled down:
as §7

Assay [36] addresses P2Y purinoceptor 6 (Rattus norvegicus) (UniProt Q63371). The assay is described as follows: Effect on P2Y6 receptor-mediated cell motility in Wistar rat microglia assessed as formation of lamellipodia-like membrane ruffles at 100 uM after 5 mins. Summed up: as §7
The target in assay [37] is T1, Cysteinyl leukotriene receptor 1 (Rattus norvegicus) (UniProt Q924T8).
T1 sequence (whole entry): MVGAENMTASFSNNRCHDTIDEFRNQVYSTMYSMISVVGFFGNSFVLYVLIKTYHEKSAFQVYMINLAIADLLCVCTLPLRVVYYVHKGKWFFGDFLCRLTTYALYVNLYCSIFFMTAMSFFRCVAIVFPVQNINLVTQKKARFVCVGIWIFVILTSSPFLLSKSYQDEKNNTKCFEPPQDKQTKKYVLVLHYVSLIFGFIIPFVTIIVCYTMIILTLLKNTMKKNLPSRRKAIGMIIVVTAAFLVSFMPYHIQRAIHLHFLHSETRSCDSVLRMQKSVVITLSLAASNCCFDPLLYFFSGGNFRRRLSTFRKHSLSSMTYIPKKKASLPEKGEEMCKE
The assay is described as follows: Agonist activity at CysLT1 receptor in Wistar rat microglia assessed as increase in intracellular calcium concentration at 30 uM by ratiometric fura-2 fluorescence method. Format: functional, cell-based.

Take `C=C(C)[C@H]1CN[C@H](C(=O)O)[C@H]1CC(=O)O` [KAINIC ACID]: the outcome in assay [1], in [2], in [3], in assay [4], in assay [5] and in [9] was Active. Besides, the result in assay [10], in [12], in [13] and in assay [14] was Active. The Activity is 10.5 µM in [6] and “tde” in assay [8]. Also, the result in [7] and in assay [11] was inactive.
On to `Nc1ncnc2c1ncn2[C@@H]1O[C@H](COP(=O)(O)OP(=O)(O)O)[C@@H](O)[C@H]1O` [ADENOSINE DIPHOSPHATE], for which the Activity in assay [15] came to 0.3%.
On the same count and under the same terms, under `Nc1nc2c(ncn2[C@@H]2O[C@H](COP(=O)(O)OP(=O)(O)O)[C@@H](O)[C@H]2O)c(=O)[nH]1` stands 49.7%.
On to `Nc1ncnc2c1ncn2[C@@H]1O[C@H](COP(=O)(O)OP(=O)(O)OP(=O)(O)O)[C@@H](O)[C@H]1O`, for which the result in assay [16] and in assay [17] was Active.
On to `O=c1ccn([C@@H]2O[C@H](COP(=O)(O)OP(=O)(O)O)[C@@H](O)[C@H]2O)c(=O)[nH]1`, for which the result in assay [18], in [19], in assay [20], in [21], in assay [22] and in [23] was Active. Besides, the result in [24], in assay [25], in assay [26], in assay [27], in assay [29] and in assay [30] was Active. Also, the result in assay [31], in assay [33], in assay [34], in [35] and in assay [37] was Active. Further, the Activity entry in assay [28] and in assay [32] was “Dose-dependent effect” throughout. The outcome in [17] and in [36] was inactive.
